Experimental findings from ChEMBL document CHEMBL1152792, “Synthesis and anticonvulsant activity of amino acid-derived sulfamides” (J Med Chem, 2009) are described below.

SMILES strings stand for the structures. Activity calls are given as the source filed them. No cut-off for these calls is given here.

For data set [1], the system named is Mus musculus. The data set can be described thus: Anticonvulsant activity in albino mouse at 30 mg/kg, ip after 0.5 hrs by MES test. In kind it is functional, organism-based. The arrangement: dose 30 mg/kg. An outline of the steps:
(§1)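 NIH Anticonvulsant Drug Development (ADD) program phase I screen in adult male albino mice (18–23 g). Compound given ip in 30% PEG 400 and 10% water at 0.01 mL/g body weight. Seizures were induced electrically (MES) or chemically (PTZ), and animals were tested 0.5 and 4 h after dosing. Result scored as protected/tested animals.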

The subject of data set [2] is Mus musculus. The experiment in a line: Anticonvulsant activity in albino mouse at 100 mg/kg, ip after 0.5 hrs by MES test. Set-up: dose 100 mg/kg. In kind it is functional, organism-based. The method, boiled down:
as §1

In data set [3] the test system is Mus musculus. The data set can be described thus: Anticonvulsant activity in albino mouse at 300 mg/kg, ip after 0.5 hrs by MES test. The data set is classed as functional, organism-based. The arrangement: dose 300 mg/kg. The method, boiled down: as §1
The test system of data set [4] is Mus musculus. The data set can be described thus: Anticonvulsant activity in albino mouse at 30 mg/kg, ip after 4 hrs by MES test. In kind it is functional, organism-based. The arrangement: dose 30 mg/kg. An outline of the steps: as §1
Data set [5] relates to Mus musculus. The experiment in a line: Anticonvulsant activity in albino mouse at 100 mg/kg, ip after 4 hrs by MES test. In kind it is functional, organism-based. The arrangement: dose 100 mg/kg. The method, boiled down:
as §1

The subject of data set [6] is Mus musculus. The experiment in a line: Anticonvulsant activity in albino mouse at 300 mg/kg, ip after 4 hrs by MES test. In kind it is functional, organism-based. Set-up: dose 300 mg/kg. The method, boiled down: as §1
Data set [7] deals with Mus musculus. The data set can be described thus: Anticonvulsant activity in albino mouse at 30 mg/kg, ip after 0.5 hrs by PTZ test. In kind it is functional, organism-based. Set-up: dose 30 mg/kg. An outline of the steps:
as §1

Data set [8] concerns Mus musculus. The data set can be described thus: Anticonvulsant activity in albino mouse at 100 mg/kg, ip after 0.5 hrs by PTZ test. In kind it is functional, organism-based. Set-up: dose 100 mg/kg. The method, boiled down:
as §1

In data set [9] the test system is Mus musculus. The data set can be described thus: Anticonvulsant activity in albino mouse at 300 mg/kg, ip after 0.5 hrs by PTZ test. The arrangement: dose 300 mg/kg. In kind it is functional, organism-based. The method, boiled down:
as §1

Data set [10] deals with Mus musculus. The data set can be described thus: Anticonvulsant activity in albino mouse at 30 mg/kg, ip after 4 hrs by PTZ test. The arrangement: dose 30 mg/kg. In kind it is functional, organism-based. An outline of the steps: as §1
Data set [11] relates to Mus musculus. The experiment in a line: Anticonvulsant activity in albino mouse at 100 mg/kg, ip after 4 hrs by PTZ test. Set-up: dose 100 mg/kg. The data set is classed as functional, organism-based. An outline of the steps:
as §1

Data set [12] relates to Mus musculus. The data set can be described thus: Anticonvulsant activity in albino mouse at 300 mg/kg, ip after 4 hrs by PTZ test. The data set is classed as functional, organism-based. The arrangement: dose 300 mg/kg. An outline of the steps: as §1
Data set [13] relates to Mus musculus. The experiment in a line: Toxicity in albino mouse at 30 mg/kg, ip after 0.5 hrs by rotarod test. In kind it is organism-based. The arrangement: dose 30 mg/kg, route intraperitoneal. As to conditions: in vivo. The method, boiled down:
(§2)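 Neurotoxicity was screened by the standardized rotarod test in the ADD phase I protocol. Adult male albino mice (18–23 g) received compound ip in 30% PEG 400 and 10% water at 0.01 mL/g. Animals were tested 0.5 and 4 h post-dose. Result scored as toxic/tested animals.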

Data set [14] deals with Mus musculus. The experiment in a line: Toxicity in albino mouse at 100 mg/kg, ip after 0.5 hrs by rotarod test. The data set is classed as organism-based. Set-up: dose 100 mg/kg, route intraperitoneal. As to conditions: in vivo. The method, boiled down:
as §2
(Falling from the rotarod earlier than controls is read as motor impairment.)

For data set [15], the system named is Mus musculus. The experiment in a line: Toxicity in albino mouse at 300 mg/kg, ip after 0.5 hrs by rotarod test. The arrangement: dose 300 mg/kg, route intraperitoneal. The data set is classed as organism-based. To be noted: in vivo. The method, boiled down: as §2
The test system of data set [16] is Mus musculus. The experiment in a line: Toxicity in albino mouse at 30 mg/kg, ip after 4 hrs by rotarod test. The data set is classed as organism-based. The arrangement: dose 30 mg/kg, route intraperitoneal. As to conditions: in vivo. The method, boiled down: as §2
In data set [17] the test system is Mus musculus. The data set can be described thus: Toxicity in albino mouse at 100 mg/kg, ip after 4 hrs by rotarod test. The data set is classed as organism-based. The arrangement: dose 100 mg/kg, route intraperitoneal. To be noted: in vivo. An outline of the steps:
as §2

In data set [18] the test system is Mus musculus. The data set can be described thus: Toxicity in albino mouse at 300 mg/kg, ip after 4 hrs by rotarod test. The arrangement: dose 300 mg/kg, route intraperitoneal. In kind it is organism-based. To be noted: in vivo. An outline of the steps: as §2

Turning to `COC(=O)[C@H](C)NS(=O)(=O)N[C@@H](C)C(=O)OC`, the outcome in [1], in [2], in [3], in data set [4], in [5] and in [6] was inactive. Also, the result in data set [7], in data set [8], in [9], in data set [10], in data set [11] and in [12] was inactive. For the same molecule, the Activity result in data set [13], in data set [14], in data set [15], in data set [16], in data set [17] and in [18] was “Non-toxic” in each case.

Regarding `COC(=O)CCNS(=O)(=O)NCCC(=O)OC`, the outcome in data set [1], in [4], in data set [5], in [6], in data set [7] and in data set [8] was inactive. Also, the outcome in data set [9], in data set [10], in data set [11] and in [12] was inactive. For the same molecule, the Activity entry in data set [13], in [14], in data set [15], in data set [16], in data set [17] and in [18] was “Non-toxic” in each case.

Regarding `COC(=O)CCNS(=O)(=O)NC1CCCCC1`, the result in data set [1], in [3], in data set [4] and in [6] was inactive. The Activity entry in data set [13], in [14], in [15], in data set [16], in [17] and in data set [18] was “Non-toxic” each time.

Regarding `COC(=O)CNS(=O)(=O)N(Cc1ccccc1)C(=O)OC(C)(C)C`, the outcome in data set [1], in data set [2], in data set [3], in data set [4], in data set [5] and in [6] was inactive. The outcome in data set [7], in data set [8], in [9], in [10], in data set [11] and in [12] was inactive. Further, the Activity result in data set [13], in data set [14], in [15], in data set [16], in data set [17] and in data set [18] was “Non-toxic” each time.

Consider `COC(=O)[C@@H](NS(=O)(=O)N[C@H](C(=O)OC)C(C)C)C(C)C`, for which the outcome in data set [1], in data set [4], in [5], in [6], in data set [7] and in data set [8] was inactive. The result in [9], in data set [10], in data set [11] and in [12] was inactive. The Activity result in [13], in [14], in [15], in data set [16], in data set [17] and in data set [18] was “Non-toxic” in each case.

For the molecule `CCCC(CCC)CN(C(=O)OC(C)(C)C)S(=O)(=O)NCC(=O)OC`, the result in data set [1], in data set [2], in data set [3], in data set [4], in [5] and in data set [7] was inactive. In addition, the result in data set [8], in data set [9], in data set [10], in data set [11] and in [12] was inactive. For the same molecule, the Activity result in data set [13], in data set [14], in data set [15], in [16], in [17] and in data set [18] was “Non-toxic” throughout.

On to `CCCC(CCC)CN(C(=O)OC(C)(C)C)S(=O)(=O)NCCC(=O)OC`, for which the outcome in data set [1], in [2], in [3], in [4], in data set [5] and in data set [6] was inactive. For the same molecule, the outcome in data set [7], in data set [8], in [9], in [10], in data set [11] and in data set [12] was inactive. The Activity entry in [13], in data set [14], in [15], in data set [16], in [17] and in data set [18] was “Non-toxic” in each case.

Regarding `COC(=O)[C@@H](C)NS(=O)(=O)NC(=O)OC(C)(C)C`, the outcome in data set [1], in [2], in data set [3], in [4], in [5] and in [6] was inactive. For the same molecule, the result in [7], in data set [8], in data set [9], in [10], in data set [11] and in [12] was inactive. Besides, the Activity entry in data set [13], in data set [14], in [15], in [16], in [17] and in data set [18] was “Non-toxic” in each case.

On to `COC(=O)CCNS(=O)(=O)NC(=O)OC(C)(C)C`, for which the outcome in data set [1], in data set [2], in data set [4], in [5], in data set [6] and in [7] was inactive. For the same molecule, the outcome in [8], in [9], in [10], in data set [11] and in data set [12] was inactive. In addition, the Activity result in data set [13], in [14], in data set [15], in [16], in [17] and in data set [18] was “Non-toxic” throughout.

Turning to `COC(=O)CCNS(=O)(=O)NCc1ccccc1`, the outcome in data set [1], in data set [4], in data set [5], in data set [6], in data set [7] and in data set [8] was inactive. Moreover, the result in data set [9], in data set [11] and in data set [12] was inactive. The Activity entry in data set [13], in data set [14], in data set [15], in data set [16], in data set [17] and in data set [18] was “Non-toxic” throughout.
